GRIN3A LBD mod: modulates the human NR3A ligand-binding domain | NR3A LBD differential scanning fluorimetry, Tm shift; 0% = protein alone, 100% = glycine-bound protein | Tm shift relative to glycine control, % at 25 µM | 340,000 compounds, 2.5% hits;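 active = melting temperature shift of at least 10% of the positive control shift, at one fixed dose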
MPTP inh: permeability transition pore inhibition | isolated mouse mitochondria, Ca2+ swelling absorbance, 30 min | inhibition, % at 10 µM | 360,000 compounds, 1.4% hits | AID 602449;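 active = inhibition of 50% or more, scaled per plate between neutral and stimulator controls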
aDG glyco act: alpha-DG glycosylation activation; Pro5-aDG cells, alpha-DG glycosylation AlphaScreen (IIH6); 0% Pro5, 100% B10-LARGE cell signal; 360,000 compounds, 0.22% hits; activation, % at 10 µM;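 active = activation of at least 8% versus controls, or a plate z-score of at least 8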;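 also: Pro5 are CHO cells carrying HIG-tagged alpha-DG that lacks glycosylation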
proCasp3 act: activates human procaspase-3; 330,000 compounds, 0.11% hits; activation, % at 8.5 µM; recombinant procaspase-3 D3A, Ac-DEVD-pNA absorbance 405 nm; P42574;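 active = activation above the mean of all tested compounds plus 3 SD, cut at about 21% in these data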
Target sequence (P42574 whole entry D9A/D28A/D175A): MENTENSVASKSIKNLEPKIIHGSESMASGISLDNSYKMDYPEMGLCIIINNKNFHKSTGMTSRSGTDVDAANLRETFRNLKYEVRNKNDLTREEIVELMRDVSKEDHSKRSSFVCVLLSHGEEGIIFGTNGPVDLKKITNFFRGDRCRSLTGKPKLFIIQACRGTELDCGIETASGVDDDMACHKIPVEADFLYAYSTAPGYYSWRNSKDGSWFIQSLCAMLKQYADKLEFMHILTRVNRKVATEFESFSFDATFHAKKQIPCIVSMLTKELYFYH
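Assay system: Autoprocessing-dead procaspase-3 D3A mutant enzyme; also added: Ac-DEVD-pNA; doses: one concentration, 8.5 µM nominal, 0.8% DMSO; times: 1 h compound preincubation, 2 h substrate hydrolysis at 25 °C; technique: 405 nm absorbance of p-nitroaniline, reads at 0 and 120 min; measure: % activation between DMSO and enzyme-spiked controls; repeats: single replicate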
procasp7 counter: counter-screen for procaspase-3 activators: activators of human procaspase-7 | P55210 | 330,000 compounds, 0.093% hits | activation, % at 8.5 µM | recombinant procaspase-7, Ac-DEVD-pNA absorbance 405 nm; D23A/D198A/D206A triple mutant, cannot self-cleave; scale: DMSO 0, 5 µM enzyme 100;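 active = percent activation above the screen-wide mean plus 3 SD, cut at about 25% in these data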
Target sequence (P55210 whole entry D23A/D198A/D206A): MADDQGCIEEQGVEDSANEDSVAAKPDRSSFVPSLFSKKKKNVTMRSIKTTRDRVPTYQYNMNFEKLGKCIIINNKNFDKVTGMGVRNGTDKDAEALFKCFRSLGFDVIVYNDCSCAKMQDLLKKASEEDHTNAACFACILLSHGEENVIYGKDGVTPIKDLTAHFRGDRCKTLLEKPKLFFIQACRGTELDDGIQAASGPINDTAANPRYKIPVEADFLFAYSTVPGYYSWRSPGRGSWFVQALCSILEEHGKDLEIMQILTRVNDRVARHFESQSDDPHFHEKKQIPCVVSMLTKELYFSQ
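System: Procaspase-7 triple mutant (PC-7 D3A); measure: % activation from two-timepoint absorbance difference, scaled to controls; times: 1 h compound preincubation, 2 h substrate cleavage, 25 °C; also added: Ac-DEVD-pNA substrate, 400 µM as added; measured by: Epi-absorbance of released pNA at 405 nm, two timepoints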
Rh123 counter: Rhodamine 123 counter-screen of mitochondrial pore hits. shares compounds with MPTP inh. isolated mitochondria, membrane potential, Rhodamine 123 fluorescence. inhibition, % at 10 µM. 5,000 compounds, 78% hits; in the data active = inhibition above about 22%
MPTP swell DR: MPTP inhibition, dose response swelling confirmation. shares compounds with MPTP inh. isolated mitochondria swelling, absorbance. IC50, µM. 780 compounds, 58% hits. AID 651561; in the data active = IC50 below about 20 µM
MPTP cs DR: counter-screen for mitochondrial permeability transition pore inhibitors, dose response; shares compounds with MPTP inh; isolated mitochondria counterscreen, fluorescence read-out; IC50, µM; 780 compounds, 49% hits; AID 651564; in the data active = IC50 below about 80 µM
Hits are given with their value; - = inactive; . = no result shown. The list is not random: actives were taken first. Their share in the collection is about 3.7%.

SMILES | GRIN3A LBD mod | MPTP inh | aDG glyco act | proCasp3 act | procasp7 counter | Rh123 counter | others
Cn1nc(C(C)(C)C)cc1C(=O)NCc1cc(F)cc2c1OCOC2 | - | 92 | - | - | - | 84
CCOC(=O)c1sc(NC(=O)CCN2CCN(C)CC2)c(C(=O)OCC)c1C | - | 68.8 | - | - | - | - | MPTP swell DR=12.6;MPTP cs DR=-
CC(=O)Nc1ccc(C(=O)NCC2CCCCC2)cc1 | - | - | - | - | - | .
CCCCN(CCCC)S(=O)(=O)c1ccc(NC(=O)c2ccc([N+](=O)[O-])cc2Cl)cc1 | - | 95 | - | - | - | 96
S=C(NCc1ccco1)Nc1cc(Cl)c(Cl)cc1Cl | - | 88.3 | - | - | - | 85.0
CC(C)=CCOc1ccc2c(C)c(CCC(=O)N3C[C@H]4C[C@@H](C3)c3cccc(=O)n3C4)c(=O)oc2c1C | . | - | - | . | . | .
CCOc1ccccc1NC(=O)c1cnc2n(c1=O)CCS2 | - | - | - | - | - | .
O=C(CN1CCOCC1)N1CCOCC1 | - | - | - | . | . | .
O=C(Nc1ccc(Br)cc1)c1cc([N+](=O)[O-])cc([N+](=O)[O-])c1 | - | 101.8 | - | - | - | 85.7
CCN(CC)c1ncnc2c1ncn2[C@H]1CN(C2CCCC2)C[C@@H](CO)O1 | . | - | - | . | . | .
Cn1c(N)c(C(=O)COC(=O)C2Cc3ccccc3CN2S(C)(=O)=O)c(=O)n(C)c1=O (configuration not stated) | . | - | - | . | . | .
O=C(/C=C/c1ccccc1)Nc1cccc(S(=O)(=O)Nc2ccccc2F)c1 | - | 50.9 | - | - | - | 55.7
CCCOc1nc2c(c(=O)n(C)c(=O)n2C)n1Cc1cccc2ccccc12 | - | 69.9 | - | - | - | 73.8
Cc1cccc2c(=O)n(C(=O)c3ccccc3)c(N)nc12 | . | - | - | . | . | .
CCCCOc1ccc(Br)cc1CSC(=N)N | - | 83 | - | . | . | 108
Cc1cc(S(=O)(=O)Nc2ccc(C(=O)N3CC(C)OC(C)C3)cc2)ccc1F (configuration not stated) | - | - | - | - | - | .
CCOc1cccc(CNc2ccc(O)cc2)c1OCc1ccc(Cl)cc1Cl | - | - | - | - | - | .
O=C(Nc1ccc2c(c1)OCO2)c1c[nH]c(=O)n(-c2ccc(F)cc2)c1=O | - | - | - | - | - | .
CCc1ccc(OCC(=O)NC(NC(=S)Nc2ccccc2OC)C(Cl)(Cl)Cl)cc1 (configuration not stated) | - | 92.2 | - | - | - | 89.1
Cc1cc([N+](=O)[O-])ccc1NC(=O)Cc1ccc(F)cc1 | - | - | - | - | - | .
O=C(COC(=O)C1(c2ccc(Cl)cc2)CCCC1)NCc1ccco1 | - | - | - | - | - | .
Cc1ccc2nc3c(c(Nc4ccc5c(c4)OCCO5)c2c1)CCC3 | - | 54 | - | - | - | 76
Cc1ccc(OCCNC(=O)c2cc(C(=O)NCCOc3ccc(C)cc3)cc([N+](=O)[O-])c2)cc1 | - | 74 | - | - | - | 83
Cc1ccc(COn2c(-c3ccc(Cl)cc3)nc3ccc([N+](=O)[O-])cc32)cc1 | - | 88 | - | - | - | 84
Cc1ccc(S(=O)(=O)NCc2c(Cl)cccc2Oc2ccccc2)cc1 | - | - | - | - | - | .
SMILES | GRIN3A LBD mod | MPTP inh | aDG glyco act | proCasp3 act | procasp7 counter | Rh123 counter | others
COc1cc([N+](=O)[O-])c2nc(C(=O)O)ccc2c1 | - | - | - | . | . | .
Cc1cc(Cl)ccc1OCCCC(=O)NNC(=O)c1ccncc1 | - | - | - | - | - | .
Cc1ccc2[nH]c(=O)c(CN(CC3CCCO3)C(=S)Nc3ccccc3)cc2c1 (configuration not stated) | - | - | - | - | - | .
O=C(c1ccccc1)c1ccc(OCCn2cnc3ccccc3c2=O)cc1 | - | - | - | - | - | .
Cc1nc2ccccc2c2oc(C(=O)NCc3ccc4c(c3)OCO4)cc12 | - | 63 | - | - | - | 31
Cc1ccc([C@H]2C[C@@H](O)[C@H](n3cc(-c4ccc(F)cc4)nn3)CN2C(=O)c2cccs2)cc1 | . | - | - | . | . | .
OC(c1cc(-c2cccc(Cl)c2)nc2ccccc12)C1CCCCN1 (configuration not stated) | - | 82 | - | . | . | - | MPTP swell DR=3.6;MPTP cs DR=29
CC(=O)N1CCCc2cc(S(=O)(=O)NCCC3=CCCCC3)ccc21 | - | 51.0 | - | - | - | 23.4
O=C(CSc1nccc(-c2cccs2)n1)Nc1cccc(Cl)c1 | - | - | - | - | - | .
COC(=O)c1cn[nH]c1NC(=S)Nc1ccc(C)cc1Cl | 30.2 | 96.2 | - | - | - | 75.2
Cc1cccc(Oc2cnn(C(C)(C)C)c(=O)c2Cl)c1 | - | 61.5 | - | - | - | 44.9
CC(Cc1cccs1)NC(=S)Nc1ccc(Cl)c(Cl)c1 (configuration not stated) | - | 80.2 | - | - | - | 94.3
COc1ccccc1CNc1nc(NCc2ccc(C)cc2C)c2sccc2n1 | . | 66.8 | - | . | . | 101.5
CCn1c(-c2ccc(F)cc2)n[nH]c1=S | - | - | - | - | - | .
C[C@H]1CN([C@@H](C)CO)C(=O)CCCn2cc(nn2)CO[C@@H]1CN(C)C(=O)Nc1ccc(-c2cccs2)cc1 | . | - | - | . | . | .
COc1ccc(NC(=S)NC(NC(=O)/C=C/c2ccccc2)C(Cl)(Cl)Cl)cc1 (configuration not stated) | - | 95.5 | - | - | - | 65.0
Cc1cn([C@H]2C[C@H](O)[C@@H](CNCc3cc(Br)ccc3OCc3ccccc3)O2)c(=O)[nH]c1=O | . | - | - | . | . | .
CC(=O)c1cccc(NC(=O)c2cc(-c3cccs3)on2)c1 | - | - | - | - | - | .
Cc1cc(C)c(S(=O)(=O)c2ccccc2)c(OC(=O)c2c(F)cccc2F)n1 | - | - | - | - | - | .
O=C(Nc1nc(-c2ccccc2)cs1)c1ccc(Br)o1 | - | 81.5 | - | - | - | 20.6
Cc1ccc(S(=O)(=O)N2CCOCC2)cc1C(=O)N1CCN(c2ccc(C(F)(F)F)cn2)CC1 | - | - | - | - | - | .
Cc1cc(OCc2ccc(C(=O)n3cccn3)o2)ccc1Cl | - | - | - | - | - | .

High-throughput results (PubChem)
